Source: PubChem (several laboratories)
Compounds with a hit are over-represented: about 5.3% of the library has one in this group of screens.
Calb FLC – C. albicans growth modulation with fluconazole; 300,000 compounds, 0.57% hits; growth inhibition, % (concentration not given with the values); C. albicans CaCi-2 (fluconazole-resistant clinical isolate) + fluconazole, Alamar Blue growth, 48 h;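 active means growth inhibition above about 58% in most replicates, limit read from the data, passing the limit was not always enough; inconclusive means exactly half the replicates above a set limit; inactive means most replicates below a set limit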;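 further: all wells also contain fluconazole at 8 µg/ml as a sub-toxic cotreatment; 0% = median of DMSO wells and 100% = median of geldanamycin control wells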
NLRP3 yeast inh – blocks the NALP3 inflammasome reconstituted in yeast. Yeast reconstituted NLRP3/ASC/caspase-1, beta-gal luminescence, 24 h. inhibition, % at 10 µM. 330,000 compounds, 0.39% hits. AID 2825;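 active means inhibition of 50% or more; inactive means inhibition below 50%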;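 further: plate controls were induced DMSO wells for no effect and uninduced yeast grown without galactose for full effect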
Mdm2-MdmX inh – disrupts the human Mdm2-MdmX interaction; SaOS-2 split-luciferase Mdm2/MdmX complementation, luminescence; inhibition, % at 8 µM; 330,000 compounds, 3% hits; AID 485346;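 active means inhibition of at least 50% at 8 µM in the primary screen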
Target sequence (O15151 whole entry, looked up): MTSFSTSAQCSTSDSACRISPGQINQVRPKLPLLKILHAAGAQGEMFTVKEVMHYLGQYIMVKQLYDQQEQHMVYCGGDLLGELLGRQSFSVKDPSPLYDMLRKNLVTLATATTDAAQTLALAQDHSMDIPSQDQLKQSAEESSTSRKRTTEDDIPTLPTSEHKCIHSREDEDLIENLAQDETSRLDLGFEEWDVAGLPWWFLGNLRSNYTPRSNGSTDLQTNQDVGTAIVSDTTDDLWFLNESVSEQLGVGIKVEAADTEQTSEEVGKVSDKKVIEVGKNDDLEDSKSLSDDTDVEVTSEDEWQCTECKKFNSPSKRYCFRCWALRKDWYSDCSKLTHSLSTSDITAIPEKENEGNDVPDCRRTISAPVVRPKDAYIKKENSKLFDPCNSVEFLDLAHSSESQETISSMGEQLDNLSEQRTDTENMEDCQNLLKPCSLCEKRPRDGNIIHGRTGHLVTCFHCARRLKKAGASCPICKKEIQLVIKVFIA
Target sequence (Q00987 whole entry, looked up): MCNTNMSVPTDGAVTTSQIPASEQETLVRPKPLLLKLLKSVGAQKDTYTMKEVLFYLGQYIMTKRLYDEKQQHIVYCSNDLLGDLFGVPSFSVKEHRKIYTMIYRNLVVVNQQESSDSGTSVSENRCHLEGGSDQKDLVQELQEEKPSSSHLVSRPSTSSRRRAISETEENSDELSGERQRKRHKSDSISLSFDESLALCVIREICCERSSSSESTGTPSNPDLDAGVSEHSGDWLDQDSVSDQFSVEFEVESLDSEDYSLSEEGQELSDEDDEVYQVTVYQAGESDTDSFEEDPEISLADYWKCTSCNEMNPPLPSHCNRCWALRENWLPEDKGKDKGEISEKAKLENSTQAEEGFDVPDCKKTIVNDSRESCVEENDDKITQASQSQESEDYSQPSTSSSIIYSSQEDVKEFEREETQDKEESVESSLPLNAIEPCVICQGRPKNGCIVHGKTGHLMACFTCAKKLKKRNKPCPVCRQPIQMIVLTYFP
CSC inhib – cancer stem cell inhibition | inhibition, % at 7.5 µM | 300,000 compounds, 1.1% hits | cancer stem cell-like cells viability, luminescence | AID 2717; in the data active means inhibition above about 75%; inconclusive means no clear call, values can overlap the other calls; tested in HMLE shEcad cells
Beta cell apopt – beta cell apoptosis inhibition; 300,000 compounds, 0.8% hits; AID 435005; INS-1E cytokine-induced death, ATP luminescence, 48 h; percent of positive-control rescue, neutral wells zero; protection from apoptosis, % (concentration not given with the values);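 active means Every replicate reaches about 75%, or at least half do and their mean reaches it too, limit read from the data; inconclusive means At least half of replicates reach the limit but their mean does not; inactive means Under half of replicates reach the limit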;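 further: 0% = cytokine-treated negative control wells and 100% = positive control rescue; higher means more ATP so stronger rescue from cytokine killing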
T cruzi repl – blocks replication of Trypanosoma cruzi; AID 1885; T. cruzi beta-gal in NIH3T3, luminescence, 90 h; 300,000 compounds, 1.4% hits; inhibition, % (test concentration not listed);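 active means mean inhibition across valid replicates above about 55%, limit read from the data; inconclusive means mean below that limit but half or more replicates reach it; inactive means mean below it, under half of replicates reach it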;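 further: signal also drops with host cell toxicity which is not excluded here; 0% = plate median of DMSO wells and 100% = zero luminescence signal; higher percent means less beta-gal luminescence so fewer parasites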
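System – NIH/3T3 host cells with β-galactosidase reporter T. cruzi · Doses – single 50 nL compound addition per well in DMSO · Reagent – 5000 T. cruzi trypomastigotes/well · Medium – Low-serum DMEM with 2% FBS · Timing – ≥90 h infection period, 3 h prior cell attachment · Evaluation – parasite load inhibition, % · Technique – GalScreen luminescence, 60 min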
Numbers without * were called inactive; ? = inconclusive; nt = no result shown.

SMILES | Calb FLC | NLRP3 yeast inh | Mdm2-MdmX inh | CSC inhib | Beta cell apopt | T cruzi repl
C/C(=N/Nc1ccnc2cc(Cl)ccc12)c1ccc(N)cc1 | 0 | 44 | 14 | 14 | -1 | 60*
c1ccc(SCCOCCN2CCOCC2)cc1 | -3 | 10 | -14 | 13 | -1 | 12
CCCCOC(=O)C[N+](C)(C)CCOC1CC2CCC1(C)C2(C)C (configuration not stated) | ? | -4 | 12 | 4 | 9 | 50
CCCNC(=O)c1ccc(N2CCC3(CC2)CC(c2cccc(Br)c2)=NO3)c(NC(=O)c2ccccc2)c1 | 14 | 5 | 7 | 11 | 14 | 57*
N#Cc1c(N2CCN(C(=O)c3ccco3)CC2)nc(-c2ccccc2)c2c1CCCC2 | 19 | 7 | 26 | 43 | 69 | 61*
COc1ccc(CCNCc2ccc(OCC(=O)N3CCCCC3)c(OC)c2)cc1OC | -4 | -3 | 10 | -16 | 0 | 57*
COC(=O)c1cc2sc(Cl)cc2n1Cc1nc(-c2ccccc2)oc1C | 0 | 13 | 34 | 5 | nt | -6
CN(C(=O)CCNC(=O)Cn1cnc2ccccc2c1=O)c1ccc(F)cc1 | 5 | 4 | 6 | -7 | 0 | -6
O=C1N/C(=C/c2ccc(N3CCOCC3)o2)C(=O)N1c1ccccc1 | nt | nt | nt | 80* | 6 | nt
O=C(c1ccc(Cl)cc1)C1CCCN(Cc2ccc(Oc3ncccn3)cc2)C1 (configuration not stated) | -2 | 21 | 22 | 14 | 4 | 48
COc1ccc(NC(=O)CCN2CCN(C/C=C/c3ccccc3)CC2)cc1 | 11 | 15 | 9 | nt | nt | 57*
[O-][n+]1onc2c1CCc1c-2nn(-c2ccccc2Cl)[n+]1[O-] | -10 | 31 | 43 | 0 | 96* | -35
O=C(OCc1nc2ccsc2c(=O)[nH]1)c1cc(Br)c(Br)s1 | nt | 11 | 13 | 2 | -4 | 4
COc1ccc(OC)c(NC(=O)CSc2ncnc3c2cnn3-c2ccccc2Cl)c1 | -2 | 27 | -12 | nt | 129* | 15
CSc1ccc(NC(=O)Nc2cccn(Cc3ccccc3F)c2=O)cc1 | -4 | 18 | 37 | 6 | 2 | 59*
CC(C)Cc1cc(C(=O)Nc2ccc3c(c2)OCO3)no1 | 6 | 4 | -141 | 122* | 2 | -4
COc1ccccc1C(=O)NNC(=S)NC(=O)c1cc(OC)c(OC)c(OC)c1 | 105* | 19 | 49 | -2 | 40 | 60*
Cc1ccc(C)c(N2CCN(C(=O)c3nn(C)c4c3CS(=O)(=O)c3ccccc3-4)CC2)c1 | 13 | 20 | 22 | -2 | 31 | 5
O=C(O)c1ccc(-c2nc(-c3ccccc3)c(-c3ccccc3)[nH]2)cc1 | 5 | -16 | 12 | -10 | -12 | -7
CCN(c1ccccc1)S(=O)(=O)c1cc(NC(=O)Nc2ccccc2C#N)ccc1Cl | 28 | 15 | -34 | 14 | -12 | 7
CCN(CC)CCNC(=S)Nc1ccc(F)cc1 | -4 | 23 | 22 | 3 | -5 | -5
Cc1cccc(-n2c(SCc3ccc([N+](=O)[O-])cc3)nnc2-c2c[nH]c3ccccc23)c1 | 5 | 11 | 37 | nt | 4 | 66*
C=C1CCC[C@]2(C)C[C@H]3OC(=O)C(CN4CC(C)OC(C)C4)[C@H]3C[C@@H]12 (some centres not stated) | -2 | 17 | 35 | 0 | -17 | -28
COc1ccc(NC(=O)NNC(=O)c2cc3ccccc3cc2O)cc1 | 86* | 11 | 0 | 7 | 2 | -4
CCCC(=O)NC(c1ccc(N(C)C)cc1)c1c(O)ccc2ccccc12 (configuration not stated) | -1 | 0 | 5 | -5 | -6 | 2
SMILES | Calb FLC | NLRP3 yeast inh | Mdm2-MdmX inh | CSC inhib | Beta cell apopt | T cruzi repl
CCN(CC)c1ccc(N=Cc2cc(Br)ccc2O)cc1 | -5 | 14 | 5 | -5 | 13 | 61*
CCN(CC)S(=O)(=O)c1ccc(N2CCN(c3ccccc3OC)CC2)c(N)c1 | 11 | 23 | 8 | 10 | 126* | 12
O=C(c1cc(COc2c(F)cccc2F)on1)N1CCC(c2ccccc2Cl)C1 (configuration not stated) | ? | 8 | -20 | 10 | -6 | 15
CC1(C)CC(=O)C2=C(C1)NC(SCC(=O)Nc1ccccc1)=C(C#N)C21CCCCC1 | -2 | 7 | 35 | 0 | 21 | 28
Cc1ncc(CO)c(/C=N/NC(=S)Nc2ccc(Cl)c(Cl)c2)c1O | 110* | 15 | 32 | 58 | 42 | 8
COc1ccc(CCNC(=O)c2cc3c(F)cccc3s2)cc1OC | -2 | 9 | 20 | -2 | -3 | -1
COc1ccccc1-n1c(=O)oc2ccc(Cl)cc2c1=O | nt | 30 | 17 | nt | 104* | nt
CC(C)Oc1ccc(S(=O)(=O)N2CCCCC2)cc1NC(=O)CN1CCCC1c1cccs1 (configuration not stated) | nt | 20 | 35 | 12 | 92* | nt
CCN(C(=O)c1cc2c(=O)[nH]c3ccc(C)cc3c2s1)c1ccc(F)cc1 | 15 | -7 | 48 | nt | 7 | 41
COc1ccccc1-c1sc2ccccc2c1-c1ccc(OCCN2CCOCC2)cc1 | nt | nt | 34 | nt | nt | nt
Cc1ccc(-c2ccc([C@H]3[C@@H]4C=CCC[C@@]4(C)C(=O)N3Cc3ccccc3)c(F)c2)cc1 | -3 | 2 | 39 | 96* | 5 | 28
CCCCCc1ccc(-c2cn(CN3C(=O)c4ccccc4C3=O)nn2)cc1 | -9 | 15 | 24 | 5 | 96* | 0
CCc1noc(C)c1C(=O)Nc1cc(C(F)(F)F)ccc1-n1cncn1 | -2 | 14 | -5 | 4 | nt | -6
N#CCCn1cc(C(=O)N2CCCCC2)c(-c2ccc([N+](=O)[O-])cc2)n1 | -8 | -13 | 0 | -9 | -3 | -9
COc1cccc(C2CC(c3cccs3)=NN2C(=O)CSc2nc3c(cnn3-c3ccc(F)cc3)c(=O)[nH]2)c1OC (configuration not stated) | 37 | 6 | 19 | 118* | 6 | -6
c1ccc(-c2nc(-n3ccnc3)nc(-n3ccnc3)n2)cc1 | 7 | 12 | 29 | 4 | 16 | 1
CCCCNc1c(-c2ccc(SC3CCCCC3)cc2)nc2ccccn12 | 12 | 28 | -63 | 82* | ? | 71*
Cc1ccccc1-n1cnc2c(sc3nc(N4CCOCC4)c4c(c32)CCCC4)c1=O | 27 | 7 | 27 | 28 | 4 | 71*
Cc1ccc(OCC(=O)N2CCN(C(=O)c3ccncc3)CC2)cc1 | -13 | 15 | -4 | -8 | -4 | -11
CCOc1cc(S(=O)(=O)NCc2ccncc2)ccc1Cl | 32 | 9 | 34 | -2 | 111* | -65
COc1ccc(OC)c(CCNC(=O)c2ccc(NC3=NC4CS(=O)(=O)CC4S3)cc2)c1 (configuration not stated) | -19 | 3 | 22 | -15 | -3 | -8
